# “And” between values parts separate entries of the source, which are not always exact repeats. Equal entries are not always repeated.
# Tested on: HEK-293T
# Assay: Multiplex assay against HEK293T
# Format: toxicity, cell-based
# Details: human, number of replicates 2
# Method in brief: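 Imaging took place on a CQ1 microscope at 37°C and 5% CO2 once compound had been added to live cells stained at seeding with Hoechst33342, BioTracker Green Microtubule Cytoskeleton Dye, MitoTracker Red and Annexin V Alexa Fluor 680. CellPathfinder machine-learning gating classed cells as Hoechst high-intensity objects or normal cells, classed normal cells as having healthy, pyknosed or fragmented nuclei, and classed pyknosed cells as mitotic or apoptotic. Tubulin, mitochondrial-mass and membrane-permeability phenotypes are per cents of the healthy-nucleus cells.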
# [1] = 12 h, 1 µM, compound concentration 1 uM
# [2] = 12 h, 10 µM, compound concentration 10 uM
# [3] = 24 h, 1 µM, compound concentration 1 uM
# [4] = 24 h, 10 µM, compound concentration 10 uM
# [5] = 48 h, 1 µM, compound concentration 1 uM
# [6] = 48 h, 10 µM, compound concentration 10 uM
structure (smiles),measurement,setting,value
CN(C)CCN(Cc1ccc(-c2ccc(CNCCc3ccccc3)cc2)cc1)C(=O)CCC1CCCC1.Cl.Cl,Population Apoptotic (%),[1],45% and 51%
same,Population Fragmented Nuclei (%),[1],2% and 1%
same,Population Healthy Nuclei (%),[1],87% and 86%
same,Population Hoechst High Intensity Objects (%),[1],6% and 3%
same,Population Membrane Permeable-Phenotype (%),[1],2%
same,Population Mitochondria Different-Phenotype (%),[1],34% and 33%
same,Population Mitotic Cells (%),[1],54% and 48%
same,Population Normal (%),[1],93% and 96%
same,Population Pyknosed Nuclei (%),[1],9% and 11%
same,Population Tubulin-Different-Phenotype (%),[1],86% and 78%
same,Total Cell Count,[1],835 and 591
same,Population Apoptotic (%),[2],61% and 57%
same,Population Fragmented Nuclei (%),[2],7% and 4%
same,Population Healthy Nuclei (%),[2],43% and 42%
same,Population Hoechst High Intensity Objects (%),[2],28% and 30%
same,Population Membrane Permeable-Phenotype (%),[2],4% and 1%
same,Population Mitochondria Different-Phenotype (%),[2],72% and 73%
same,Population Mitotic Cells (%),[2],38% and 42%
same,Population Normal (%),[2],71% and 69%
same,Population Pyknosed Nuclei (%),[2],48% and 52%
same,Population Tubulin-Different-Phenotype (%),[2],93% and 96%
same,Total Cell Count,[2],396 and 358
same,Population Apoptotic (%),[3],36%
same,Population Fragmented Nuclei (%),[3],4% and 6%
same,Population Healthy Nuclei (%),[3],89% and 85%
same,Population Hoechst High Intensity Objects (%),[3],6% and 5%
same,Population Membrane Permeable-Phenotype (%),[3],1%
same,Population Mitochondria Different-Phenotype (%),[3],17% and 21%
same,Population Mitotic Cells (%),[3],63%
same,Population Normal (%),[3],93% and 94%
same,Population Pyknosed Nuclei (%),[3],6% and 7%
same,Population Tubulin-Different-Phenotype (%),[3],63% and 61%
same,Total Cell Count,[3],1227 and 899
same,Population Apoptotic (%),[4],73%
same,Population Fragmented Nuclei (%),[4],5%
same,Population Healthy Nuclei (%),[4],42% and 36%
same,Population Hoechst High Intensity Objects (%),[4],31% and 39%
same,Population Membrane Permeable-Phenotype (%),[4],3% and 1%
same,Population Mitochondria Different-Phenotype (%),[4],80% and 84%
same,Population Mitotic Cells (%),[4],26%
same,Population Normal (%),[4],68% and 60%
same,Population Pyknosed Nuclei (%),[4],51% and 57%
same,Population Tubulin-Different-Phenotype (%),[4],89% and 95%
same,Total Cell Count,[4],357 and 312
same,Population Apoptotic (%),[5],15% and 20%
same,Population Fragmented Nuclei (%),[5],12% and 9%
same,Population Healthy Nuclei (%),[5],84% and 86%
same,Population Hoechst High Intensity Objects (%),[5],8%
same,Population Membrane Permeable-Phenotype (%),[5],4% and 5%
same,Population Mitochondria Different-Phenotype (%),[5],0% and 2%
same,Population Mitotic Cells (%),[5],84% and 79%
same,Population Normal (%),[5],91%
same,Population Pyknosed Nuclei (%),[5],3% and 4%
same,Population Tubulin-Different-Phenotype (%),[5],21% and 25%
same,Total Cell Count,[5],3014 and 1979
same,Population Apoptotic (%),[6],88% and 79%
same,Population Fragmented Nuclei (%),[6],9% and 5%
same,Population Healthy Nuclei (%),[6],30% and 28%
same,Population Hoechst High Intensity Objects (%),[6],33% and 40%
same,Population Membrane Permeable-Phenotype (%),[6],1% and 0%
same,Population Mitochondria Different-Phenotype (%),[6],82% and 91%
same,Population Mitotic Cells (%),[6],11% and 20%
same,Population Normal (%),[6],66% and 59%
same,Population Pyknosed Nuclei (%),[6],60% and 65%
same,Population Tubulin-Different-Phenotype (%),[6],84% and 93%
same,Total Cell Count,[6],318 and 281
COc1cc(C(=O)NC2CCN(C)CC2)ccc1Nc1ncc(C(F)(F)F)c(NCc2ccc(C)cc2N(C)S(C)(=O)=O)n1.O=CO.O=CO,Population Apoptotic (%),[1],57% and 71%
same,Population Fragmented Nuclei (%),[1],5% and 6%
same,Population Healthy Nuclei (%),[1],81% and 84%
same,Population Hoechst High Intensity Objects (%),[1],13% and 16%
same,Population Membrane Permeable-Phenotype (%),[1],4% and 0%
same,Population Mitochondria Different-Phenotype (%),[1],50% and 59%
same,Population Mitotic Cells (%),[1],42% and 28%
same,Population Normal (%),[1],86% and 83%
same,Population Pyknosed Nuclei (%),[1],13% and 9%
same,Population Tubulin-Different-Phenotype (%),[1],89% and 95%
same,Total Cell Count,[1],378 and 461
same,Population Apoptotic (%),[2],86% and 89%
same,Population Fragmented Nuclei (%),[2],7% and 6%
same,Population Healthy Nuclei (%),[2],45% and 62%
same,Population Hoechst High Intensity Objects (%),[2],23%
same,Population Membrane Permeable-Phenotype (%),[2],6% and 0%
same,Population Mitochondria Different-Phenotype (%),[2],74% and 85%
same,Population Mitotic Cells (%),[2],13% and 10%
same,Population Normal (%),[2],76%
same,Population Pyknosed Nuclei (%),[2],47% and 31%
same,Population Tubulin-Different-Phenotype (%),[2],87% and 92%
same,Total Cell Count,[2],288 and 266
same,Population Apoptotic (%),[3],73% and 60%
same,Population Fragmented Nuclei (%),[3],9% and 10%
same,Population Healthy Nuclei (%),[3],83% and 80%
same,Population Hoechst High Intensity Objects (%),[3],12%
same,Population Membrane Permeable-Phenotype (%),[3],5% and 1%
same,Population Mitochondria Different-Phenotype (%),[3],17%
same,Population Mitotic Cells (%),[3],26% and 40%
same,Population Normal (%),[3],87%
same,Population Pyknosed Nuclei (%),[3],7% and 8%
same,Population Tubulin-Different-Phenotype (%),[3],70% and 79%
same,Total Cell Count,[3],658 and 751
same,Population Apoptotic (%),[4],84% and 81%
same,Population Fragmented Nuclei (%),[4],8% and 3%
same,Population Healthy Nuclei (%),[4],35% and 51%
same,Population Hoechst High Intensity Objects (%),[4],22% and 23%
same,Population Membrane Permeable-Phenotype (%),[4],7% and 5%
same,Population Mitochondria Different-Phenotype (%),[4],71% and 68%
same,Population Mitotic Cells (%),[4],15% and 18%
same,Population Normal (%),[4],77% and 76%
same,Population Pyknosed Nuclei (%),[4],55% and 44%
same,Population Tubulin-Different-Phenotype (%),[4],86% and 95%
same,Total Cell Count,[4],363 and 344
same,Population Apoptotic (%),[5],41% and 21%
same,Population Fragmented Nuclei (%),[5],15% and 16%
same,Population Healthy Nuclei (%),[5],81% and 79%
same,Population Hoechst High Intensity Objects (%),[5],16% and 14%
same,Population Membrane Permeable-Phenotype (%),[5],1% and 3%
same,Population Mitochondria Different-Phenotype (%),[5],3% and 1%
same,Population Mitotic Cells (%),[5],58% and 78%
same,Population Normal (%),[5],83% and 85%
same,Population Pyknosed Nuclei (%),[5],3%
same,Population Tubulin-Different-Phenotype (%),[5],51% and 37%
same,Total Cell Count,[5],1721 and 1697
same,Population Apoptotic (%),[6],82% and 77%
same,Population Fragmented Nuclei (%),[6],8% and 4%
same,Population Healthy Nuclei (%),[6],22% and 25%
same,Population Hoechst High Intensity Objects (%),[6],25% and 22%
same,Population Membrane Permeable-Phenotype (%),[6],4% and 2%
same,Population Mitochondria Different-Phenotype (%),[6],55% and 76%
same,Population Mitotic Cells (%),[6],17% and 22%
same,Population Normal (%),[6],74% and 77%
same,Population Pyknosed Nuclei (%),[6],68% and 69%
same,Population Tubulin-Different-Phenotype (%),[6],93% and 95%
same,Total Cell Count,[6],374 and 336

# Source: ChEMBL document CHEMBL5303300, “EUbOPEN Chemogenomics Library - Multiplex” (2023)
